Data reported in ChEMBL document CHEMBL4422636, “Investigation of the structural requirements for N-methyl-D-aspartate receptor positive and negative allosteric modulators based on 2-naphthoic acid” (Eur J Med Chem, 2019).
The source made the active and inactive calls. The calls are words filed in the database; no cut-off is given here.

Experiments:
[1] = target: T1, Glutamate NMDA receptor; Grin1/Grin2a (Rattus norvegicus, UniProt P35439+Q00959); test: Negative allosteric modulation of rat GluN1/GluN2A expressed in Xenopus laevis oocytes assessed as inhibition of L-glutamate/glycine-induced current response at holding potential -60 mV by two-electrode voltage clamp method; type: cell-based
Procedure, shortened: (§1)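 Oocytes injected with GluN1a plus GluN2A, 2B, 2C or 2D RNA (1:1–3 molar, 15–30 ng total) and kept in ND-96 at 17°C for 1–5 days. TEVC at −60 mV in HEPES-buffered NaCl/KCl/BaCl2 saline, pH 7.4. […] Curves were fitted to give EC50/IC50 and maximal potentiation or inhibition, mean ± s.e.m.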

[2] = target: Glutamate receptor ionotropic, NMDA 2C (Rattus norvegicus) (UniProt Q00961); test: Allosteric modulation of rat GluN2C expressed in Xenopus laevis oocytes assessed as L-glutamate/glycine-induced current response at 100 uM at holding potential -60 mV by two-electrode voltage clamp method relative to L-glutamate/glycine; type: cell-based
Procedure, shortened: (§2)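 GluN1a with one GluN2 subunit; RNAs mixed 1:1–3 molar, 15–30 ng total injected into Xenopus oocytes, which were held in ND-96 at 17°C for 1–5 days. TEVC at −60 mV in 116 mM NaCl, 2 mM KCl, 0.3 mM BaCl2, 5 mM HEPES, pH 7.4. […] Reported as % of agonist-alone response, mean ± s.e.m., n≥4.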

[3] = target: Glutamate receptor ionotropic, NMDA 2D (Rattus norvegicus) (UniProt Q62645); test: Allosteric modulation of rat GluN2D expressed in Xenopus laevis oocytes assessed as L-glutamate/glycine-induced current response at 100 uM at holding potential -60 mV by two-electrode voltage clamp method relative to L-glutamate/glycine; type: cell-based; procedure, shortened: as §2
[4] = target: Glutamate NMDA receptor; Grin1/Grin2a (Rattus norvegicus) (UniProt P35439+Q00959); test: Negative allosteric modulation of rat GluN1/GluN2A expressed in Xenopus laevis oocytes assessed as inhibition of L-glutamate/glycine-induced current response at holding potential -60 mV by two-electrode voltage clamp method relative to untreated control; type: cell-based; parameters: concentration or dose not given beside the values; procedure, shortened: as §1
[5] = target: Glutamate NMDA receptor; Grin1/Grin2c (Rattus norvegicus) (UniProt P35439+Q00961); test: Negative allosteric modulation of rat GluN1/GluN2C expressed in Xenopus laevis oocytes assessed as inhibition of L-glutamate/glycine-induced current response at holding potential -60 mV by two-electrode voltage clamp method relative to untreated control; type: cell-based; parameters: concentration or dose not given beside the values; procedure, shortened: as §1
[6] = target: T2, Glutamate NMDA receptor; Grin1/Grin2c (Rattus norvegicus, UniProt P35439+Q00961); test: Negative allosteric modulation of rat GluN1/GluN2C expressed in Xenopus laevis oocytes assessed as inhibition of L-glutamate/glycine-induced current response at holding potential -60 mV by two-electrode voltage clamp method; type: cell-based; procedure, shortened: as §1
[7] = target: Glutamate NMDA receptor; Grin1/Grin2b (Rattus norvegicus) (UniProt P35439+Q00960); test: Negative allosteric modulation of rat GluN1/GluN2B expressed in Xenopus laevis oocytes assessed as inhibition of L-glutamate/glycine-induced current response at holding potential -60 mV by two-electrode voltage clamp method relative to untreated control; type: cell-based; parameters: concentration or dose not given beside the values; procedure, shortened: as §1
[8] = target: T3, Ionotropic glutamate receptor NMDA 1/2D (Rattus norvegicus, UniProt P35439+Q62645); test: Negative allosteric modulation of rat GluN1/GluN2D expressed in Xenopus laevis oocytes assessed as inhibition of L-glutamate/glycine-induced current response at holding potential -60 mV by two-electrode voltage clamp method; type: cell-based; procedure, shortened: as §1
[9] = target: Glutamate receptor ionotropic, NMDA 2B (Rattus norvegicus) (UniProt Q00960); test: Allosteric modulation of rat GluN2B expressed in Xenopus laevis oocytes assessed as L-glutamate/glycine-induced current response at 100 uM at holding potential -60 mV by two-electrode voltage clamp method relative to L-glutamate/glycine; type: cell-based; procedure, shortened: as §2
[10] = target: Ionotropic glutamate receptor NMDA 1/2D (Rattus norvegicus) (UniProt P35439+Q62645); test: Negative allosteric modulation of rat GluN1/GluN2D expressed in Xenopus laevis oocytes assessed as inhibition of L-glutamate/glycine-induced current response at holding potential -60 mV by two-electrode voltage clamp method relative to untreated control; type: cell-based; parameters: concentration or dose not given beside the values; procedure, shortened: as §1
[11] = Solubility of the compound at 100 uM; type: physicochemical
Procedure, shortened: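 Compounds were inspected for visible precipitation at the concentrations used in the oocyte assays.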

[12] = target: Glutamate receptor ionotropic, NMDA 2A (Rattus norvegicus) (UniProt Q00959); test: Allosteric modulation of rat GluN2A expressed in Xenopus laevis oocytes assessed as L-glutamate/glycine-induced current response at 100 uM at holding potential -60 mV by two-electrode voltage clamp method relative to L-glutamate/glycine; type: cell-based; procedure, shortened: as §2
[13] = target: T4, Glutamate NMDA receptor; Grin1/Grin2b (Rattus norvegicus, UniProt P35439+Q00960); test: Negative allosteric modulation of rat GluN1/GluN2B expressed in Xenopus laevis oocytes assessed as inhibition of L-glutamate/glycine-induced current response at holding potential -60 mV by two-electrode voltage clamp method; type: cell-based; procedure, shortened: as §1
[14] = target: Glutamate receptor ionotropic, NMDA 2B (Rattus norvegicus) (UniProt Q00960); test: Agonist activity at rat GluN2B expressed in Xenopus laevis oocytes assessed as effect on current response at holding potential -60 mV by two-electrode voltage clamp method relative to L-glutamate/glycine; type: cell-based; procedure, shortened: as §2
[15] = target: Glutamate receptor ionotropic, NMDA 2D (Rattus norvegicus) (UniProt Q62645); test: Positive allosteric modulation of rat GluN2D expressed in Xenopus laevis oocytes assessed as potentiation of L-glutamate/glycine-induced current response at holding potential -60 mV by two-electrode voltage clamp method relative to L-glutamate/glycine; type: cell-based; parameters: concentration or dose not given beside the values; procedure, shortened: as §1
[16] = target: T4, Glutamate NMDA receptor; Grin1/Grin2b; test: Positive allosteric modulation of rat GluN1/GluN2B expressed in Xenopus laevis oocytes assessed as potentiation of L-glutamate/glycine-induced current response at holding potential -60 mV by two-electrode voltage clamp method; type: cell-based; procedure, shortened: as §1
[17] = target: Glutamate receptor ionotropic, NMDA 2D (Rattus norvegicus) (UniProt Q62645); test: Agonist activity at rat GluN2D expressed in Xenopus laevis oocytes assessed as effect on current response at holding potential -60 mV by two-electrode voltage clamp method relative to L-glutamate/glycine; type: cell-based; procedure, shortened: as §2
[18] = target: T2, Glutamate NMDA receptor; Grin1/Grin2c; test: Positive allosteric modulation of rat GluN1/GluN2C expressed in Xenopus laevis oocytes assessed as potentiation of L-glutamate/glycine-induced current response at holding potential -60 mV by two-electrode voltage clamp method; type: cell-based; procedure, shortened: as §1
[19] = target: Glutamate receptor ionotropic, NMDA 2C (Rattus norvegicus) (UniProt Q00961); test: Positive allosteric modulation of rat GluN2C expressed in Xenopus laevis oocytes assessed as potentiation of L-glutamate/glycine-induced current response at holding potential -60 mV by two-electrode voltage clamp method relative to L-glutamate/glycine; type: cell-based; parameters: concentration or dose not given beside the values; procedure, shortened: as §1
[20] = target: Glutamate receptor ionotropic, NMDA 2A (Rattus norvegicus) (UniProt Q00959); test: Agonist activity at rat GluN2A expressed in Xenopus laevis oocytes assessed effect on current response at holding potential -60 mV by two-electrode voltage clamp method relative to L-glutamate/glycine; type: cell-based; procedure, shortened: as §2
[21] = target: Glutamate receptor ionotropic, NMDA 2B (Rattus norvegicus) (UniProt Q00960); test: Positive allosteric modulation of rat GluN2B expressed in Xenopus laevis oocytes assessed as potentiation of L-glutamate/glycine-induced current response at holding potential -60 mV by two-electrode voltage clamp method relative to L-glutamate/glycine; type: cell-based; procedure, shortened: as §1
[22] = target: T1, Glutamate NMDA receptor; Grin1/Grin2a; test: Positive allosteric modulation of rat GluN1/GluN2A expressed in Xenopus laevis oocytes assessed as potentiation of L-glutamate/glycine-induced current response at holding potential -60 mV by two-electrode voltage clamp method; type: cell-based; procedure, shortened: as §1
[23] = target: Glutamate receptor ionotropic, NMDA 2C (Rattus norvegicus) (UniProt Q00961); test: Agonist activity at rat GluN2C expressed in Xenopus laevis oocytes assessed effect on current response at holding potential -60 mV by two-electrode voltage clamp method relative to L-glutamate/glycine; type: cell-based; procedure, shortened: as §2
[24] = target: T3, Ionotropic glutamate receptor NMDA 1/2D; test: Positive allosteric modulation of rat GluN1/GluN2D expressed in Xenopus laevis oocytes assessed as potentiation of L-glutamate/glycine-induced current response at holding potential -60 mV by two-electrode voltage clamp method; type: cell-based; procedure, shortened: as §1
[25] = target: Glutamate receptor ionotropic, NMDA 2A (Rattus norvegicus) (UniProt Q00959); test: Positive allosteric modulation of rat GluN2A expressed in Xenopus laevis oocytes assessed as potentiation of L-glutamate/glycine-induced current response at holding potential -60 mV by two-electrode voltage clamp method relative to L-glutamate/glycine; type: cell-based; parameters: concentration or dose not given beside the values; procedure, shortened: as §1

| SMILES | IC50 [1] [µM] | Activity [2] [%] | Activity [3] [%] | Activity [4] [%] | Activity [5] [%] | IC50 [6] [µM] | Activity [7] [%] | IC50 [8] [µM] | Activity [9] [%] | Activity [10] [%] | solubility [11] | Activity [12] [%] | IC50 [13] [µM] | Activity [14] | Activity [15] [%] | Activity [17] | EC50 [18] [µM] | Activity [19] [%] | Activity [20] | EC50 [22] [µM] | further results |
| --- | --- | --- | --- | --- | --- | --- | --- | --- | --- | --- | --- | --- | --- | --- | --- | --- | --- | --- | --- | --- | --- |
| O=C(O)c1cc2cc(/C=C/c3ccccc3)ccc2cc1O | 17.8 | 21.7 | 11.3 | 83.2 | 86.3 | 13.8 | 93.9 | 8.6 | 7.3 | 93.6 | Soluble | 32.7 | 7.5 | – | – | – | – | – | – | – | – |
| O=C(O)c1ccc2cc(CCCC3CCCC3)ccc2c1 | – | 171 | 161 | – | – | – | – | – | 175 | – | Soluble | 136 | – | inactive | 65.6 | inactive | 22.4 | 105 | inactive | 7.5 | EC50 [16]: 27 µM; Activity [21]: 61.9%; Activity [23]: inactive; EC50 [24]: 34.7 µM; Activity [25]: 38.4% |
| O=C(O)c1cc2cc(/C=C/c3ccc([N+](=O)[O-])cc3)ccc2cc1O | 5.8 | 43.3 | 34.4 | 54.1 | 55.9 | 6.5 | 48.4 | 2.9 | 53.2 | 72.3 | Soluble | 47.4 | 11.1 | – | – | – | – | – | – | – | – |
| O=C(O)c1cc2cc(/C=C/c3cccc([N+](=O)[O-])c3)ccc2cc1O | 9.7 | 24.4 | 30.7 | 49.7 | 74.4 | 7.9 | 66.3 | 1.4 | 28.8 | 70 | Soluble | 50.5 | 9.2 | – | – | – | – | – | – | – | – |
| C=C(CCC(C)C)c1ccc2cc(C(=O)O)ccc2c1 | – | 349 | 310 | – | – | – | – | – | 265 | – | Soluble | 163 | – | inactive | 277 | inactive | 26.1 | 137 | inactive | 114 | EC50 [16]: 116 µM; Activity [21]: 417%; Activity [23]: inactive; EC50 [24]: 72.3 µM; Activity [25]: 230% |
| CCCCCc1ccc2cc(C(=O)O)ccc2c1 | – | 126 | 110 | – | – | – | – | – | 102 | – | Soluble | 131 | – | inactive | 17.3 | inactive | 113 | 42.7 | inactive | 26.7 | Activity [23]: inactive; EC50 [24]: 61 µM; Activity [25]: 39% |
